Assay results taken from ChEMBL document CHEMBL1144702, “Synthesis and structure-activity relationship studies on tryprostatin A, an inhibitor of breast cancer resistance protein” (Bioorg Med Chem, 2008).
Activity calls are given as the source filed them. The calls are words filed in the database; no cut-off is given here.

Columns and labels:
[1] = Antiproliferative activity against mouse tsFT210 cells after 48 hrs by WST-8 assay; format: functional, cell-based; settings: tsFT210, 48 h
Outline: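 tsFT210 cells (temperature-sensitive cdc2 mutant from mouse mammary carcinoma FM3A), kept in RPMI 1640 with 10% fetal calf serum at 32 °C; exponentially growing cells exposed to compound at 32 °C for 48 h, then WST-8 added for 4 h at 37 °C; absorbance at 450 nm read to estimate cell number; IC50 reported.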

[2] = Cell cycle arrest in mouse tsFT210 cells assessed as accumulation at G1 phase at 100 uM after 18 hrs by flow cytometry; format: functional, cell-based
Outline: (§1)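 Synchronous-culture assay: tsFT210 cells seeded at 1x10^5 cells/mL, preincubated 1 h at 32 °C, then incubated with compound 18 h at 32 °C; morphology checked by microscopy; DNA content by flow cytometry after staining with 50 μg/mL propidium iodide, 0.1% sodium citrate, 0.2% NP-40; nuclei/chromosomes stained with Hoechst 33258 after KCl swelling and Carnoy fixation.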

SR = assay: Cytotoxicity against human SR cells; format: functional
COLO 205 = assay: Cytotoxicity against human COLO205 cells; format: functional
[3] = Inhibition of tubulin polymerization in presence of microtubule-associated proteins at 60 uM
Outline: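 Tubulin containing MAPs in PME buffer (100 mM PIPES pH 6.9, 2 mM EGTA, 1 mM MgSO4) with GTP and drug in DMSO, tubulin added last; 37 °C, absorbance change at 351 nm over 10 min. Drug concentration varied across runs for delta absorbance versus concentration curves; colchicine standard curves made for each tubulin batch.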

BT-549 = assay: Cytotoxicity against human BT549 cells; format: functional
[4] = Cytotoxicity against human […]; format: functional
UO-31 = assay: Cytotoxicity against human UO31 cells; format: functional
[5] = Cytotoxicity against human H520 cells at 100 uM after 72 hrs by Cell Titer 96 Aqueous Non-Radioactive assay; format: functional; settings: NCI-H520, 72 h, read-out: Inhibition
Outline: (§2)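 MCF7, NCI-H520 or PC-3 cells (RPMI-1640, 10% FBS) plated 1 × 10^4/well, 24 h at 37 °C, exposed 72 h to drug at 10 or 100 μM in DMSO or EtOH vehicle (controls usually 0.2%). Survival by MTS/PMS formazan absorbance at 490 nm, plate blank subtracted, as percent of vehicle wells; quadruplicate; etoposide or m-AMSA positive controls.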

PC-3 [6] = assay: Cytotoxicity against human PC3 cells at 100 uM after 72 hrs by Cell Titer 96 Aqueous Non-Radioactive assay; format: functional; settings: PC-3, 72 h, read-out: Inhibition; outline: as §2
IGROV-1 = assay: Cytotoxicity against human IGROV1 cells; format: functional
K562 = assay: Cytotoxicity against human K562 cells; format: functional
CCRF-CEM = assay: Cytotoxicity against human CCRF-CEM cells; format: functional
HT-29 = assay: Cytotoxicity against human HT29 cells; format: functional
[7] = Cytotoxicity against human H520 cells at 10 uM after 72 hrs by Cell Titer 96 Aqueous Non-Radioactive assay; format: functional; settings: NCI-H520, 72 h, read-out: Inhibition; outline: as §2
RPMI-8226 = assay: Cytotoxicity against human RPMI8226 cells; format: functional
LOX IMVI = assay: Cytotoxicity against human LOX IMVI cells; format: functional
MCF7 [8] = assay: Cytotoxicity against human MCF7 cells at 100 uM after 72 hrs by Cell Titer 96 Aqueous Non-Radioactive assay; format: functional; settings: MCF7, 72 h, read-out: Inhibition; outline: as §2
PC-3 [9] = assay: Cytotoxicity against human PC3 cells after 72 hrs by Cell Titer 96 Aqueous Non-Radioactive assay; format: functional; settings: PC-3, 72 h
Outline: (§3)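 MCF7, NCI-H520 and PC-3 cells in RPMI-1640 + 10% FBS, 2 mM L-glutamine, 0.1 mM non-essential amino acids; 1 × 10^4 cells/well, 24 h at 37 °C, then drug in DMSO or EtOH (<1%) for 72 h. Cells under 50% survival at 100 μM retested over further concentrations for GI50. MTS/PMS read at 490 nm, blank subtracted, versus vehicle wells; quadruplicate or more.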

MCF7 [10] = assay: Cytotoxicity against human MCF7 cells after 72 hrs by Cell Titer 96 Aqueous Non-Radioactive assay; format: functional; settings: MCF7, 72 h; outline: as §3
OVCAR-3 = assay: Cytotoxicity against human OVCAR-3 cells; format: functional
EKVX = assay: Cytotoxicity against human EKVX cells; format: functional
MOLT-4 = assay: Cytotoxicity against human MOLT4 cells; format: functional
DU-145 = assay: Cytotoxicity against human DU145 cells; format: functional
[11] = Cytotoxicity against human HL60 (TB) cells; format: functional; settings: HL-60
MCF7 [12] = assay: Cytotoxicity against human MCF7 cells at 10 uM after 72 hrs by Cell Titer 96 Aqueous Non-Radioactive assay; format: functional; settings: MCF7, 72 h, read-out: Inhibition; outline: as §2
PC-3 [13] = assay: Cytotoxicity against human PC3 cells at 10 uM after 72 hrs by Cell Titer 96 Aqueous Non-Radioactive assay; format: functional; settings: PC-3, 72 h, read-out: Inhibition; outline: as §2
HOP-92 = assay: Cytotoxicity against human HOP92 cells; format: functional
[14] = Cell cycle arrest in mouse tsFT210 cells assessed as accumulation at G2/M phase at 100 uM after 18 hrs by flow cytometry; format: functional, cell-based; outline: as §1

CC(C)=CCc1[nH]c2cc(N)ccc2c1C[C@@H]1NC(=O)[C@@H]2CCCN2C1=O
IC50 [1]: > 100 µM

COc1ccc2c(C[C@@H]3NC(=O)[C@@H]4CCCN4C3=O)cn(CC=C(C)C)c2c1
IC50 [1]: > 100 µM

C=CCn1cc(C[C@@H]2NC(=O)[C@@H]3CCCN3C2=O)c2ccc(OC)cc21
IC50 [1]: 62 µM | Activity [2]: Active

C=CCn1c(CC=C(C)C)c(C[C@@H]2NC(=O)[C@@H]3CCCN3C2=O)c2ccc(OC)cc21
IC50 [1]: 75 µM

CC(C)=CCc1[nH]c2cc([N+](=O)[O-])ccc2c1C[C@@H]1NC(=O)[C@@H]2CCCN2C1=O
IC50 [1]: > 100 µM

COc1ccc2c(C[C@@H]3NC(=O)[C@@H]4CCCN4C3=O)c(CC=C(C)C)n(Cc3ccccc3)c2c1
IC50 [1]: 55 µM

COc1ccc2c(C[C@@H]3NC(=O)[C@@H]4CCCN4C3=O)c(Cl)[nH]c2c1
IC50 [1]: > 100 µM

COc1ccc2c(C[C@H]3NC(=O)[C@@H]4CCCN4C3=O)c(CC=C(C)C)[nH]c2c1
GI50 (SR): 11.3 µM | GI50 (COLO 205): 12.4 µM | inhibition [3]: < 2% | GI50 (BT-549): 9.77 µM | GI50 [4]: 13 µM | GI50 (UO-31): 27.3 µM | cell survival (% of vehicle control) at 100 µM [5]: > 100% | percent cell survival at 100 µM (PC-3 [6]): > 100% | GI50 (IGROV-1): > 50 µM | GI50 (K562): 17.7 µM | GI50 (CCRF-CEM): 11.9 µM | GI50 (HT-29): 16.1 µM | percent cell survival relative to vehicle at 10 µM [7]: > 100% | GI50 (RPMI-8226): 7.76 µM | GI50 (LOX IMVI): 33.5 µM | cell survival (% of vehicle control) at 100 µM (MCF7 [8]): > 100% | GI50 (PC-3 [9]): 21.7 µM | GI50 (MCF7 [10]): 25.5 µM | GI50 (OVCAR-3): > 50 µM | GI50 (EKVX): > 50 µM | GI50 (MOLT-4): 12.2 µM | GI50 (DU-145): 40 µM | GI50 [11]: 35 µM | cell survival (% of vehicle control) at 10 µM (MCF7 [12]): > 100% | percent cell survival relative to vehicle control at 10 µM (PC-3 [13]): > 100%

COc1ccc2c(C[C@@H]3NC(=O)[C@@H]4CCCN4C3=O)c(Cc3ccccc3)[nH]c2c1
IC50 [1]: > 100 µM

CC(C)=CCc1[nH]c2ccccc2c1C[C@H]1NC(=O)[C@@H]2CCCN2C1=O
GI50 (SR): 25.4 µM | GI50 (COLO 205): 39.3 µM | inhibition [3]: < 2% | GI50 (BT-549): 26.9 µM | GI50 [4]: 49.6 µM | GI50 (UO-31): 45.7 µM | GI50 (HOP-92): 2.94 µM | cell survival (% of vehicle control) at 100 µM [5]: 76.5% | percent cell survival at 100 µM (PC-3 [6]): 68.5% | GI50 (IGROV-1): 32.3 µM | GI50 (K562): 31.8 µM | GI50 (CCRF-CEM): 22.2 µM | percent cell survival relative to vehicle at 10 µM [7]: > 100% | GI50 (RPMI-8226): 18.6 µM | GI50 (LOX IMVI): 17.8 µM | cell survival (% of vehicle control) at 100 µM (MCF7 [8]): > 100% | GI50 (PC-3 [9]): 24.8 µM | GI50 (MCF7 [10]): 25.9 µM | GI50 (OVCAR-3): 28.7 µM | GI50 (EKVX): 20.7 µM | GI50 (MOLT-4): 34.9 µM | GI50 (DU-145): 59.5 µM | GI50 [11]: 55.7 µM | cell survival (% of vehicle control) at 10 µM (MCF7 [12]): > 100% | percent cell survival relative to vehicle control at 10 µM (PC-3 [13]): 97.3%

COc1ccc2c(C[C@@H]3NC(=O)[C@H](C(C)C)NC3=O)c(CC=C(C)C)[nH]c2c1
Activity [14]: Active | IC50 [1]: 19 µM | Activity [2]: Active

COC(=O)/C=C/c1[nH]c2cc(OC)ccc2c1C[C@@H]1NC(=O)[C@@H]2CCCN2C1=O
IC50 [1]: > 100 µM

COc1ccc2c(C[C@@H]3NC(=O)[C@@H]4CCCN4C3=O)c[nH]c2c1
IC50 [1]: > 100 µM
